# SENP6 inh: inhibitors of human SENP6 protease; inhibition, % at 10 µM; Recombinant SENP6 catalytic domain, aminoluciferin luminescence; AID 2599; 330,000 tested, 1.8% active; Q9GZR1;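 active = inhibition above about 50% at the single tested dose, limit read from the data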;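 also: plate controls were DMSO wells with enzyme for no effect and DMSO wells lacking enzyme for full effect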
# Target sequence (Q9GZR1 628-1112 limits assumed): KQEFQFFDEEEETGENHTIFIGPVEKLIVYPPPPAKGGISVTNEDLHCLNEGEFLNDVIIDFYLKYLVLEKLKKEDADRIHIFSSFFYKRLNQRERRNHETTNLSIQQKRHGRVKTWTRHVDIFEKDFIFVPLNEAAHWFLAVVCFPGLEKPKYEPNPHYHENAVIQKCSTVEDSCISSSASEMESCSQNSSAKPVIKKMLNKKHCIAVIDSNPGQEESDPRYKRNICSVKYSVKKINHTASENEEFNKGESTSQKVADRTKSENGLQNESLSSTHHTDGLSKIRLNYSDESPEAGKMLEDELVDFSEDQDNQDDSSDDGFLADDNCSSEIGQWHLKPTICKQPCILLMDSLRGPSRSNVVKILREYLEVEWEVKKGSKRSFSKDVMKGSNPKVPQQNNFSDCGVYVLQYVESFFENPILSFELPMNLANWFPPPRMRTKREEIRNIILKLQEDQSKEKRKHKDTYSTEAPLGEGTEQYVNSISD
# Platelet DG rel: modulates dense granule release in human platelets; human platelet-rich plasma, SFLLRN dense granule ATP release, luminescence; inhibition, %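 (compounds screened at 7.5 µM in platelet-rich plasma)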; 300,000 tested, 0.22% active; AID 1663;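 active = mean replicate score, as percent of positive control, at or above 50; inconclusive = mean below 50 but at least one replicate at or above 50; inactive = mean and every replicate below 50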
# SENP8 block-1: SENP8 (human) protease inhibition; recombinant SENP8, Nedd8 substrate fluorescence; inhibition, % at 20 µM; 360,000 tested, 0.64% active; AID 602440; in the data active = inhibition mostly above about 40%, no sharp cut-off; inactive = mostly below about 27%
# SENP8 block-2: blocks the human protease SENP8. purified SENP8, Z-RLRGG-aminoluciferin cleavage, luminescence. Q96LD8. inhibition, % at 10 µM. 330,000 tested, 1.2% active. AID 2540; in the data active = inhibition above about 50%
# SENP1 FRET inh: blocks the human SENP1 SUMO protease catalytic domain. Q9P0U3. 360,000 tested, 0.21% active. recombinant SENP1 catalytic domain, CyPet-SUMO1-YPet FRET cleavage. AID 624204. inhibition, % at 10 µM;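 active = inhibition at least 30% at 10 µM, raw YFP signal under a set limit, fluorescence ratio 0.5 to 1.5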;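 also: 0% = enzyme with DMSO and 100% = no enzyme wells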
#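 Assay system – human recombinant His6-tagged SENP1 catalytic domain enzyme · Input – SENP1 enzyme, 20 pM final · Buffer or medium – Tris pH 8 buffer plus EDTA, NaCl, BME, BSA, NP40, catalase · Schedule – 50 min reaction at room temperature · Technique – FRET read of cyan and yellow fluorescence · Control set – no-enzyme wells low, DMSO-plus-enzyme wells high control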
# SENP7 block: blocks the human protease SENP7 | Q9BQF6 | recombinant SENP7, Z-RLRGG-aminoluciferin luminescence, 40 min | inhibition, % at 5 µM | AID 434973 | 330,000 tested, 1.5% active;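 active = inhibition above about 50% at the single test dose, limit read from the data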;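 also: plate controls were DMSO with enzyme for no effect and no enzyme buffer wells for full effect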
# SENP8 conf: human SENP8 inhibition, confirmed; 6,200 tested, 40% active; Recombinant SENP8, Z-RLRGG-aminoluciferin luminescence, 60 min; inhibition, % at 12.5 µM; shares compounds with SENP7 block;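 active = mean inhibition across replicates above about 50%, limit read from the data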
# SENP6 conf: confirmation of human SENP6 protease inhibitors; shares compounds with SENP7 block; recombinant SENP6, Z-RLRGG-aminoluciferin luminescence; inhibition, % at 12.5 µM; 6,200 tested, 58% active
# SENP7 confirm: confirmation of human SENP7 protease inhibitors. inhibition, % at 12.5 µM. 6,200 tested, 69% active. AID 488917. recombinant SENP7, Z-RLRGG-aminoluciferin luminescence, 40 min. shares compounds with SENP7 block
# Casp3 SENP sel: caspase-3 inhibition (SENP selectivity assay). shares compounds with SENP7 block. purified caspase-3, Z-DEVD-aminoluciferin luminescence, 60 min. inhibition, % at 12.5 µM. 6,200 tested, 60% active. AID 488918;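 active = mean inhibition above about 50%, limit read from the data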;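 also: plate controls were enzyme with DMSO for no effect and wells without caspase-3 for full effect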
# SENP luc ctr: luminescence interference (SENP counter-screen); shares compounds with SENP7 block; Pre-incubated SENP8/Z-RLRGG-aminoluciferin, luciferase luminescence interference; inhibition, % at 12.5 µM; 6,200 tested, 39% active; AID 488919;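 active = mean inhibition above about 50% when retested at one dose, limit read from the data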;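 also: plate controls were DMSO wells with completed reaction for no effect and substrate without enzyme for full effect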
# Active calls of the source: *; i = inactive; ? = inconclusive; · = not tested or not shown. An excerpt weighted towards active compounds, which were near 2.6% of everything screened.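 The calls were made as follows, unless noted: active = mean inhibition above about 50% in the one-dose retest (limit read from the data); inactive = the rest.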
SMILES,SENP6 inh,Platelet DG rel,SENP8 block-1,SENP8 block-2,SENP1 FRET inh,SENP7 block,SENP8 conf,SENP6 conf,SENP7 confirm,Casp3 SENP sel,SENP luc ctr
O=C(CCN1C(=O)S/C(=C\c2ccc(Cl)cc2)C1=O)Nc1ccc(C(=O)O)cc1,1,-4,3,-4,1,-5,·,·,·,·,·
CC1CCN(CCNC(=S)Nc2ccc(Cl)cc2)CC1,7,12,13,5,3,12,·,·,·,·,·
COc1cccc(C(=O)Nc2nc(C)cs2)c1,52*,-2,15,17,3,42,31,32,72*,69*,50*
O=C(Nc1cccc(/C=C/c2nc3ccccc3c(=O)[nH]2)c1)c1ccccc1Cl,1,-1,-105,-8,-3,37,·,·,·,·,·
COc1ccc(OC)c(NC(=O)COC(=O)[C@H](Cc2ccccc2)NC(=O)c2ccco2)c1,0,·,3,12,4,-9,·,·,·,·,·
O=C(Nc1nc2cc3c(cc2s1)OCCO3)c1ccco1,97*,15,-465,96*,-2,100*,97*,98*,102*,97*,96*
COc1cc(Cn2c(N)c(C#N)c3nc4ccccc4nc32)cc(OC)c1,88*,-7,-295,23,-122,8,5,8,12,5,7
Cc1cc2ncc(-c3cccs3)nc2cc1C,94*,29,-264,96*,-3,98*,66*,77*,67*,86*,37
Oc1ccc(-c2nc3ccccc3s2)cc1,98*,?,-437,96*,-5,99*,99*,99*,102*,95*,95*
O=C(Nc1ccc2c(c1)CCC2)c1cc(F)cc(F)c1,72*,·,4,70*,-2,77*,39,78*,95*,65*,22
Cc1cc(C(=O)Nc2ccc3c(c2)OCCO3)c(C)o1,-40,4,14,32,2,51*,46,47,84*,81*,67*
CC(C)COc1ccc(-c2nnc(-c3ccncc3)o2)cc1,66*,8,-316,27,2,57*,25,31,41,46,30
COc1ccc(C(=O)N=c2sc3c(C)ccc(OC)c3n2C)cc1OC,84*,2,-446,76*,4,89*,5,14,15,9,16
COc1ccc2nc(-c3ccc(N)cc3)[nH]c2c1,75*,29,i,54*,-2,83*,68*,61*,91*,86*,74*
CC(C)(C)C(=O)Nc1ccc(-c2nc3ccccc3c(=O)o2)cc1,62*,12,-15,-1,0,68*,4,6,12,13,6
Fc1cccc(Cl)c1/C=C/c1cnc2ccccc2n1,96*,31,-84,96*,-20,11,13,84*,66*,58*,74*
COc1cccc(-c2cc(C(=O)N3CCCCCC3)no2)c1,67*,2,13,48,1,45,62*,61*,85*,62*,49
O=C(O)c1ccc(N/N=C/c2ccnc3ccccc23)cc1,91*,15,11,82*,-39,92*,77*,90*,92*,69*,10
CC(C)NC(=O)C1(C)CN(S(C)(=O)=O)CC(=O)N1C1CCN(Cc2ccccc2)CC1 (stereo unspecified),·,·,2,·,-1,·,·,·,·,·,·
CC(=O)N/C(=C\c1ccc(C)o1)C(=O)NCc1ccccc1,4,0,-14,13,-8,0,·,·,·,·,·

# Compound activity: PubChem, several laboratories
